High-throughput results: PubChem, SRMLSC
This is one part of a sample in which hits are shown more often than they occur.
bCat KO growth – beta-catenin-lacking colon tumor cell growth suppression; HCT116 beta-catenin knockout viability, CellTiter-Glo, 60 h; stronger effect = lower value; viability, % at 10 µM; 1.5% of 140,000 active; AID 818;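 active means viability at or under a set limit, the compound median less 4 SD, cut at about 6% in these data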
HCT116 PTEN-null – PTEN-deleted cell growth suppression | HCT116 PTEN-null viability, CellTiter-Glo, 60 h; stronger effect = lower value | viability, % at 10 µM | 1.2% of 140,000 active | AID 827;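 active means viability at or below a set limit, 4 SD under the median of all tested compounds, cut at about 3.7% in these data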;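 further: PTEN knockout HCT116 line with beta catenin targeted HCT116 as companion control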
Lung fibro prol – blocks proliferation of human lung fibroblasts | viability, % at 10 µM | 1.1% of 85,000 active | LL 47 human lung fibroblast viability, ATP luminescence; stronger effect = lower value;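 active means viability at or below 50% in the single dose screen; inactive means viability above 50%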;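 further: compound exposure lasted 72 h before the ATP readout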
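Assay system: human lung fibroblast line LL 47, low passage. Input: 1,150 fibroblasts seeded per well. Times: overnight cell rest, 72 h compound treatment at 37 °C. Evaluation: % viability of median cell-only signal. Technique: luminescent ATP detection, CellTiter-Glo. Control set: cell-only wells, no compound.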
H69AR inhibit – growth inhibitors of human H69AR lung tumor cells; H69AR lung tumor viability, ATP luminescence, 72 h; stronger effect = lower value; viability, % at 10 µM; 6% of 85,000 active; AID 598;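 active means viability at or below 40%; inactive means viability above 40%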;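 further: multidrug resistant small cell line overexpressing MRP-1 efflux transporter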
HUVEC inhibit – blocks proliferation of human endothelial cells | HUVEC proliferation, CellTiter-Glo luminescence, 72 h; stronger effect = lower value | viability, % at 10 µM (by protocol) | 1.1% of 86,000 active;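 active means viability at or below 30%; inactive means viability above 30%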
Each line names hits and unclear results; the compound was inactive in the other large screens.

CCOC(=O)c1nnc(-c2ccccc2)nc1Sc1ccccc1Cl	H69AR inhibit 0.6
O=C(Nc1cccc(Cl)c1)Nc1cc(S(=O)(=O)N2CCCCC2)ccc1Cl	bCat KO growth 3.9, HCT116 PTEN-null 2.4 (no result: Lung fibro prol, H69AR inhibit, HUVEC inhibit)
CCOC(=O)N1CCN(S(=O)(=O)c2ccc(C(=O)NNc3nc4ccc(Cl)cc4s3)cc2)CC1	bCat KO growth 4.4, HCT116 PTEN-null 3.6 (no result: Lung fibro prol, H69AR inhibit, HUVEC inhibit)
Cc1sc2nc(C3CC3)nc(NCCNS(=O)(=O)c3ccccc3)c2c1C	H69AR inhibit 21.9
CCc1cc(=O)oc2cc3occ(-c4ccc(OC)c(F)c4)c3cc12	bCat KO growth 4.2, HCT116 PTEN-null 2.7 (no result: Lung fibro prol, H69AR inhibit, HUVEC inhibit)
CCN(CC)c1ccc(/C=N/Nc2nc3ccccc3[nH]2)c(O)c1	bCat KO growth 3.5 (no result: Lung fibro prol, H69AR inhibit, HUVEC inhibit)
COc1ccc2c(Cl)c(C(=O)N/N=C/c3ccc4c(c3)OCO4)sc2c1	none (no result: Lung fibro prol, H69AR inhibit, HUVEC inhibit)
Clc1ccc(Nc2nc3ccccc3n3nnnc23)cc1	none
CCc1cc(=O)oc2cc3occ(C)c3cc12	none (no result: Lung fibro prol, H69AR inhibit, HUVEC inhibit)
N/C(=N/O)c1nc(N2CCCC2)nc(N(c2ccccc2)c2ccccc2)n1	none
CCOC(=O)c1c(NC(=O)COC(=O)c2cc(OC)c(OC)cc2[N+](=O)[O-])sc(C)c1C	none (no result: Lung fibro prol, H69AR inhibit, HUVEC inhibit)
O=c1[nH]c2cc3c(cc2cc1CN(CCc1ccccc1)Cc1nnnn1C1CCCC1)OCCO3	H69AR inhibit 36
CCc1ccc(NC(=O)Cn2c(=O)n(CCCC(=O)NCc3ccco3)c(=O)c3ccccc32)cc1	H69AR inhibit 30
Cc1nc(NC(=O)C(C)Oc2cccc(Cl)c2)sc1C(=O)N(C)C (centres undefined)	none (no result: Lung fibro prol, H69AR inhibit, HUVEC inhibit)
Cc1nc(N2CCC(C)CC2)c2oc3ccccc3c2n1	H69AR inhibit 34
CCn1c(Sc2ccc(N)cc2Cl)nc2ccccc21	H69AR inhibit 34
O=c1cnn(-c2ccccc2)c(-c2ccccc2)c1	H69AR inhibit 25
CCOC(=O)C1CCC(CNCc2ccc(Cl)cc2)CC1 (centres undefined)	none (no result: Lung fibro prol, H69AR inhibit, HUVEC inhibit)
CC/C(=N\NC(=O)c1ccc(CN(C)S(=O)(=O)c2ccc(C)cc2)cc1)c1ccc(OC(F)F)cc1	none (no result: Lung fibro prol, H69AR inhibit, HUVEC inhibit)
CCOC(=O)c1[nH]c2c(c1-c1ccccc1)C(=O)CC(c1ccccc1)C2 (centres undefined)	none (no result: Lung fibro prol, H69AR inhibit, HUVEC inhibit)
CCC(=O)OCCNc1cc(Sc2nc3ccccc3s2)c2nonc2c1[N+](=O)[O-]	bCat KO growth 4.1, HCT116 PTEN-null 3.7, Lung fibro prol 3.7, H69AR inhibit 1.3
Cc1sc(NC(=O)C2C3C=CC(C3)C2C(=O)O)c(C(N)=O)c1-c1ccc(C(C)C)cc1 (centres undefined)	none (no result: Lung fibro prol, H69AR inhibit, HUVEC inhibit)
Brc1ccc(-c2csc(NNC3=NCCCCC3)n2)cc1	Lung fibro prol 48
Cc1cc2c(N=O)c(NO)ccc2[nH]1	bCat KO growth 4.7, Lung fibro prol 1.9 (no result: H69AR inhibit)
COC(=O)CC(=O)CSc1nc2c(cc1C#N)CCCCC2	none
CCOC(=O)N1CCC(NC(=O)c2ccc3c(c2)N(Cc2ccccc2)CCS3)CC1	none
COC(=O)c1cc(NC(=O)Nc2cccc(Cl)c2)ccc1Cl	bCat KO growth 3.8, HCT116 PTEN-null 3.4 (no result: Lung fibro prol, H69AR inhibit, HUVEC inhibit)
CCOc1ccc2nc(NC(=O)CN3CCC(n4nnc5cc(C(F)(F)F)ccc54)CC3)sc2c1	H69AR inhibit 38
CC1(C)CC(=O)c2cc(C(=O)NCc3ccco3)c(=O)n(-c3ccccc3)c2C1	H69AR inhibit 30
CCN1CCN(c2ncc3c(n2)CC(c2ccc(OC)c(OC)c2)CC3=O)CC1 (centres undefined)	H69AR inhibit 19
Cc1cc(C)c2nc(SCC(=O)N3CC(=O)Nc4ccccc43)c(C#N)cc2c1	H69AR inhibit 23.9
Cc1ccc(C)c(N2CCN(C(=O)c3csc4ccccc34)CC2)c1	none (no result: Lung fibro prol, H69AR inhibit, HUVEC inhibit)
CCCCc1c(C)c(C#N)c2[nH]c3ccccc3n2c1=O	H69AR inhibit 18
COc1ccc(-c2cc3ccccc3oc2=O)cc1NC(=O)c1ccc([N+](=O)[O-])o1	none (no result: Lung fibro prol, H69AR inhibit, HUVEC inhibit)
Cc1nc2sc3c(c2c2nc(-c4ccco4)nn12)CCCC3	H69AR inhibit 9.1
CCOC(=O)N1CCC(NC(=O)c2ccc3c(c2)N(C)CCS3)CC1	H69AR inhibit 37
CC1CCN(CC(=O)N2CCCc3c2c(=O)oc2ccc(OCc4ccccc4)cc32)CC1	H69AR inhibit 32.7
Cc1cccc(N2CN(Cc3ccco3)CNC2=S)c1	none (no result: Lung fibro prol, H69AR inhibit, HUVEC inhibit)
CC(/C=N/NC(=O)Cn1cnc2c1c(=O)n(C)c(=O)n2C)=C\c1ccccc1	none (no result: Lung fibro prol, H69AR inhibit, HUVEC inhibit)
CCOc1cc(CNc2ccc(N3CCCC3)cc2)cc(Cl)c1OC	none (no result: Lung fibro prol, H69AR inhibit, HUVEC inhibit)
Cc1cccc(C(=O)Nc2sc(C)c(-c3ccccc3)c2C#N)c1	none (no result: Lung fibro prol, H69AR inhibit, HUVEC inhibit)
COc1cccc(/C=N/NC(=O)c2ccc([N+](=O)[O-])cc2Cl)c1O	bCat KO growth 5.6 (no result: Lung fibro prol, H69AR inhibit, HUVEC inhibit)
Cc1cc(C)n2nc(N)c(N=Nc3ccc(Cl)cc3)c2n1	none (no result: Lung fibro prol, H69AR inhibit, HUVEC inhibit)
COc1ccc(Cc2nnc(NC(=O)c3cccc([N+](=O)[O-])c3)s2)cc1	none (no result: Lung fibro prol, H69AR inhibit, HUVEC inhibit)
Cc1ccc2cc3c(NC(=O)c4ccco4)nn(CC(C)C)c3nc2c1	H69AR inhibit 35.4
Nn1c(-c2cccs2)nc2sc3c(c2c1=O)CCCC3	H69AR inhibit 31
COc1cccc(-c2nnc(NC(=O)C3CCCCC3)o2)c1	none
CCOc1ccc2nc(NC(=O)CN3CCC(n4nnc5cc(F)ccc54)CC3)sc2c1	HUVEC inhibit 9.2
Nn1c(Cc2cccc3ccccc23)nnc1SCCOc1ccc(F)cc1	none (no result: Lung fibro prol, H69AR inhibit, HUVEC inhibit)
CC(C)(C#CCN1CCCCC1)OCCOC(c1ccccc1)c1ccccc1	none (no result: Lung fibro prol, H69AR inhibit, HUVEC inhibit)
O=C(Nc1ccc(Cl)cc1)Nc1nc(-c2sccc2Br)cs1	bCat KO growth 3.8 (no result: Lung fibro prol, H69AR inhibit, HUVEC inhibit)
CS(=O)(=O)N(CC(=O)N1CCc2ccccc2C1)Cc1ccccc1	none
N#Cc1c(N)nc(SCC(=O)NC2CCCCC2)c(C#N)c1-c1ccc(Cl)cc1	H69AR inhibit 36
CN1CCN(S(=O)(=O)c2ccc(NC(=O)Nc3cccc(Cl)c3)cc2)CC1	H69AR inhibit 35, HUVEC inhibit 3.2
COC(=O)c1ccc(NC(C)C(=O)OC)c([N+](=O)[O-])c1 (centres undefined)	none (no result: Lung fibro prol, H69AR inhibit, HUVEC inhibit)
Cc1cccnc1NC(=O)c1c(O)c2cccc3c2n(c1=O)CCC3	H69AR inhibit 2.8
COc1ccc(S(=O)(=O)Cc2ccccc2)cc1N	H69AR inhibit 37
Cc1cc(Nc2ccccc2)n(-c2nc3ccccc3[nH]2)n1	H69AR inhibit 37
CSc1nc(N2CCOCC2)c2ccccc2n1	none
CCc1ccc(NC(=O)CSc2nc3n[nH]c(C)c3c(=N)n2-c2cccc(OC)c2)cc1	H69AR inhibit 10.4
O=C(CSc1nc2ccccc2o1)Nc1cc(C(F)(F)F)ccc1N1CCOCC1	none (no result: Lung fibro prol, H69AR inhibit, HUVEC inhibit)
c1ccc(-c2cn3c(n2)-c2ccccc2C3)cc1	none (no result: Lung fibro prol, H69AR inhibit, HUVEC inhibit)
COc1cc(/C=N/O)cc(Br)c1OCc1ccc(Cl)cc1	none (no result: Lung fibro prol, H69AR inhibit, HUVEC inhibit)
COc1cc2c(C(=O)N3CCN(c4ccccc4)CC3)c(C)oc2cc1Br	H69AR inhibit 23
CCCC(=O)NC(c1ccco1)c1cc(Cl)c2cccnc2c1O (centres undefined)	bCat KO growth 6.0, Lung fibro prol 3.1, H69AR inhibit 0.9, HUVEC inhibit 12
CCc1cc2c(=O)c(-c3ccc4c(c3)OCCO4)c(C)oc2cc1OS(C)(=O)=O	none (no result: Lung fibro prol, H69AR inhibit, HUVEC inhibit)
NNC(=O)C1CC1c1ccc(Cl)cc1 (centres undefined)	none (no result: Lung fibro prol, H69AR inhibit, HUVEC inhibit)
CC1CCc2sc(C(=O)Nc3nnc(SCc4ccc(F)cc4)s3)cc2C1 (centres undefined)	none
